Assay outcomes (PubChem)
Hits are enriched below; roughly 1.1% of the tested compounds scored in any of these assays.
PMI act satM6P: increases human PMI activity with near-saturating mannose 6-phosphate. P34949. coupled PMI enzyme assay, resazurin fluorescence, 20 min; stronger effect = higher value; 1 = untreated enzyme, 0 = substrate-free blank. activation factor at 20 µM. 0.34% of 190,000 active;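 active = activation factor of 2 or more at 20 µM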
Target sequence (P34949 whole entry, looked up): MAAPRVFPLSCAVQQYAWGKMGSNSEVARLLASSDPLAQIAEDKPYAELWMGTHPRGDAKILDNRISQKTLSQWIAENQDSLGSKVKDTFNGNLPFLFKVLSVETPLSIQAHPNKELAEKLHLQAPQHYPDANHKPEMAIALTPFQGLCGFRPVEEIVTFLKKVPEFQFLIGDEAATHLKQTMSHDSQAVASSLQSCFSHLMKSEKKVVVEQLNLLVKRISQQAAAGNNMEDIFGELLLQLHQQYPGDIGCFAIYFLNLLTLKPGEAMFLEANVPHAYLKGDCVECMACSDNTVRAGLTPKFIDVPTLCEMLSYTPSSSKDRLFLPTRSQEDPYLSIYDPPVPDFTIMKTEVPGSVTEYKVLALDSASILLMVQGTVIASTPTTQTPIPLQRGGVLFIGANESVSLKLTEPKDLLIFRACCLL
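Material: human phosphomannose isomerase with PGI, G6PDH, diaphorase coupling enzymes; amount: PMI at 15 ng/mL final; also added: Mannose-6-phosphate 1.0 mM (near-saturating) plus 0.22 mM NADP+; incubation: enzyme reaction with compound 20 min at room temperature; signal: resorufin fluorescence (Ex 544/Em 590 nm) from resazurin via diaphorase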
Diaph inh CS: inhibits diaphorase or chemically oxidizes, flagging diaphorase assay artifacts; diaphorase resazurin-to-resorufin fluorescence, NADH, 16 min; bacterial (C. kluyveri) enzyme, not human; inhibition, % at 20 µM; AID 1217; 0.69% of 190,000 active;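 active = primary screen inhibition at 20 µM above a set limit, cut at about 50% in these data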
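Test system: Clostridium kluyveri diaphorase enzyme / Quantity: diaphorase at 0.14 U/mL in enzyme working solution / Incubation: 16-min room-temperature incubation before reading / Benchmarks: NADH-free wells as positive control, DMSO-only neutral wells / Signal: resorufin fluorescence 544/590 nm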
PMI act: phosphomannose isomerase (human) activation | P34949 | purified human PMI, coupled resazurin fluorescence, 20 min; stronger effect = higher value; 1 = vehicle control, 0 substrate-free wells | activation factor at 20 µM | 0.005% of 190,000 active | AID 1214;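 active = activation factor of 2 or more at 20 µM, relative to plate controls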
G6PDH CS: L. mesenteroides G6PDH inhibition counter-screen; 0.12% of 200,000 active; Purified L. mesenteroides G6PDH, diaphorase/resazurin coupled fluorescence, 45 min; inhibition, % at 5 µM; in the data active = inhibition above about 50%
Diaphorase act: counter-screen for diaphorase-based assays: diaphorase activators and chemical reducers. Diaphorase/resazurin coupled assay, resorufin fluorescence, 16 min; stronger effect = higher value; 1 = vehicle wells, 0 = NADH-free wells. activation factor at 20 µM. 0.005% of 190,000 active;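 active = diaphorase activity raised at least twofold by the compound at 20 µM; inactive = activation factor below 2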
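System – purified diaphorase enzyme from Clostridium kluyveri · Input – enzyme 0.07 U/mL final · Also added – final NADH 0.114 mM, resazurin 0.1 mM · Measured by – fluorescence of resorufin, 544 nm excitation, 590 nm emission · Timing – 16 min enzyme reaction, ambient temperature · Measure – resorufin increase flagging diaphorase activators or reducers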
Large screens that a line does not name were inactive.

O=C(O[C@@H]1Cc2c(O)cc(O)cc2O[C@@H]1c1cc(O)c(O)c(O)c1)c1cc(O)c(O)c(O)c1	Diaph inh CS 74
CCCCCCCCCCCCCCCC(O)C(N)CO (stereo not given)	Diaphorase act 2.3
CCOC(=O)N1CCN(Cc2cc(Cl)c3cccnc3c2O)CC1	Diaph inh CS 61
C=CCc1cc(/C=C/c2nc(O)c([N+](=O)[O-])c(=O)[nH]2)cc(OC)c1O	Diaph inh CS 71.3
O=C1OCC(c2ccccc2)=C1c1ccc(S(=O)(=O)N2CCOCC2)s1	PMI act satM6P 2
O=C(COC(=O)/C=C/c1ccc(Br)o1)NCCCN1CCCC1=O	none
NNC(=O)CN1CCCc2ccccc21	none
O=C(COc1ccccc1)c1cn(CC(=O)N2CCCC2)c2ccccc12	Diaph inh CS 94
COc1cc2c(C#N)c(N3CCc4ccccc4C3)nc(N)c2c(N)n1	Diaph inh CS 61
COc1ccc(/C(N)=N/OC(=O)C2CCC(=O)N2S(=O)(=O)c2ccc(C)cc2)cc1OC (stereo not given)	none
O=C(c1ccc(Cl)cc1)c1c[nH]c(C(=O)C(Cl)(Cl)Cl)c1	none
COc1cc2nc(=S)n3[nH]c(CCn4c(C)nc5ccccc54)nc3c2cc1OC	Diaph inh CS 89
CCOC(=O)/C(=N\Nc1ccc(Br)cc1)N1CCN(c2ccccc2OC)CC1	PMI act satM6P 2.4
COc1ccc(Br)cc1C(=O)Nc1ccc(O)cc1	none
CCCN(S(=O)(=O)c1ccc(OCC)cc1)S(=O)(=O)c1cccs1	none
Cc1cccc2sc(NNC(=O)c3ccc(S(=O)(=O)N4CCCC(C)C4)cc3)nc12 (stereo not given)	none
COc1cccc(-c2nc(SCC(=O)Nc3nc(-c4ccccc4)c(C)s3)[nH]c(=O)c2C#N)c1	Diaph inh CS 81.3
O=C(c1ccc(Cl)c(S(=O)(=O)N2CCOCC2)c1)N(c1ccccn1)C1CCCCC1	none
CCOC(=O)C1CCN(Cc2ccc(O)c3ncccc23)CC1	Diaph inh CS 73, G6PDH CS 50
COC(=O)C1CC(O)CN1C(=O)NC1CCCCC1 (stereo not given)	PMI act satM6P 2.4
Cc1nn(Cc2ccccc2)c(Cl)c1C(=O)OCC#N	none
COc1ccccc1NC(=O)CN(Cc1ccccc1)S(C)(=O)=O	none
CC(=O)Oc1ccc2c(C)cc(=O)oc2c1	none
CC(C)NC(=O)c1cc(=O)n(C)c(=O)n1C	none
O=C1C2C3C=CC(C3)C2C(=O)N1CNc1ccc(O)cc1 (stereo not given)	Diaph inh CS 64
CC(C)c1nc2sc3c(NCc4ccco4)ncnc3c2c2c1COC(C)(C)C2	Diaph inh CS 104
Cc1c(N=Nc2c(-c3ccc([N+](=O)[O-])cc3)[nH]n(C(N)=S)c2=O)cccc1[N+](=O)[O-]	Diaph inh CS 53.5
O=C(/C=C/c1ccoc1)c1ccccc1O	none
COc1ccc(-n2c3c(cc(C(=O)NNc4ccccc4)c2=O)C(=O)CC(C)(C)C3)cc1	PMI act satM6P 2.1
CSc1nc(NCc2ccco2)c2sc3nc(C(C)C)c4c(c3c2n1)CC(C)(C)OC4	Diaph inh CS 86
COc1cccc(C(c2sc3nc(C)nn3c2O)N2CCc3ccccc3C2)c1 (stereo not given)	none
Cc1cc(C#N)c(C)c(SCc2[nH]nc3c2C(c2ccccc2)C(C#N)=C(N)O3)n1 (stereo not given)	Diaph inh CS 54.2
CCN(CC#CCC(O)(c1ccccc1)C1CCCC1)C(C)C (stereo not given)	none
CCOCCCNC(=O)c1ccccc1OC1CCN(S(C)(=O)=O)CC1	none
Cc1cc(C)c2c(N)c(C(=O)NCc3ccco3)sc2n1	PMI act satM6P 2
CCc1[nH]c(=O)c(C#N)c2c1CCCC2	none
CC(C)CNC1=CC(=O)CC(c2ccco2)C1 (stereo not given)	Diaph inh CS 60.9
COc1ccc(NC(=O)c2cc3cccc(OC)c3oc2=Nc2ccc(C(=O)O)cc2)cc1OC	Diaph inh CS 78
O=C(O)c1cc([N+](=O)[O-])c(N2CCCC2)c([N+](=O)[O-])c1	none
O=C(COc1ccccc1[N+](=O)[O-])N/N=C/c1ccc(O)c([N+](=O)[O-])c1	none
c1ccc(-c2cc(N3CCCCCC3)n[nH]2)cc1	Diaph inh CS 59.1
Cc1ccc(-c2ccc(=O)n(CCC(=O)NCCN3CCCCC3C)n2)cc1 (stereo not given)	none
N#Cc1c(NC(=O)CSc2ncnc3sccc23)oc(-c2ccco2)c1-c1ccco1	Diaph inh CS 59.8
CCOC(=O)C1=C(O)/C(=C\c2ccc(OC)c(OC)c2)N=C1C	none
